Screens: PubChem, several laboratories
Hits are enriched below; roughly 2.1% of the tested compounds scored in any of these assays.
CDK5 p35 inh: inhibitors of human CDK5/p35 kinase; Q00535+Q15078; Recombinant CDK5/p35, ADP-Glo luminescence, 60 min; inhibition, % at 10 µM; 330,000 tested, 0.01% active;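 active = highest replicate inhibition of at least 50% and at least 75% of replicates reaching 50%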;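 also: plate controls were DMSO neutral control for no effect and GW8510 at 10 µM for full effect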
Target sequence (Q00535 whole entry, looked up): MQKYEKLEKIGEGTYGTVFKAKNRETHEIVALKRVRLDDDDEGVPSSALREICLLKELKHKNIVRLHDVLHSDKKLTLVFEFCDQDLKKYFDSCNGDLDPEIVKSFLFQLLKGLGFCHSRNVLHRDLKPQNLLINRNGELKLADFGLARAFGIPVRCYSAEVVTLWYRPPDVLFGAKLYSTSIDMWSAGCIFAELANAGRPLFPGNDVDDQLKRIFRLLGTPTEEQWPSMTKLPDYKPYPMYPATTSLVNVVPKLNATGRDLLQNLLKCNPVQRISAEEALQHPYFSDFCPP
Target sequence (Q15078 whole entry, looked up): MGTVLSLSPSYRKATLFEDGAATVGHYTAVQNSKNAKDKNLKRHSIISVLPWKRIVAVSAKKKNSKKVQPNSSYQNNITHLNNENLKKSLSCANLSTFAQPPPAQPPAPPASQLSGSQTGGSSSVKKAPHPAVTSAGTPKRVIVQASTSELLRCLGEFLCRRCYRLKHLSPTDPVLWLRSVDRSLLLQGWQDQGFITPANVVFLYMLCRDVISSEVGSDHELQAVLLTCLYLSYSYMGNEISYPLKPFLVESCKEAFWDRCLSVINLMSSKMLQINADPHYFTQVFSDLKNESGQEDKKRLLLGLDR
PKA-R1A act: PKA-R1A complex activation | P00514+P68181 | activation, % at 11.4 µM | 340,000 tested, 0.083% active | PKA-R1A dissociation, Cy5-IP20 fluorescence polarization; scaled: DMSO 0%, 113 µM cGMP 100%;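 active = percent activation above the mean of all tested compounds plus 3 SD, cut at about 19% in these data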;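 also: higher means more PKAc released from R1A so a rise in polarization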
SR-BI DiI-HDL act: activators of SR-BI mediated HDL lipid uptake. CHO ldlA[mSR-BI] cells, DiI-HDL uptake fluorescence, 3 h; 100 = double the neutral-control signal. activation, % at 12.5 µM. 320,000 tested, 0.096% active. AID 504775;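 active = mean replicate activation of at least 60% and every replicate at or above 60%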;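 also: 0% = median plate neutral-control signal and 100% = twice that signal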
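Test system: SR-BI-overexpressing, LDLR-lacking CHO cells; Medium: Ham's F12 with 0.5% BSA, HEPES 25 mM, pH 7.4; Schedule: 3 h, 37 °C; Technique: bottom-read fluorescence, 550/595 nm.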
dFosB activator: enhances mouse delta FosB homodimer DNA binding. P13346. purified delta FosB, TAMRA-CDK5 oligo fluorescence polarization; percent of positive-control signal above neutral wells. activation, % at 25 µM. 340,000 tested, 0.99% active. AID 493131;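 active = mean activation above about 17%, with every replicate also reaching it, limit read from the data, passing the limit was not always enough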
SR-BI HDL uptake: inhibitors of mouse SR-BI mediated HDL lipid uptake; ldlA[mSR-BI] CHO cells, DiI-HDL uptake fluorescence, 3 h; 320,000 tested, 0.96% active; inhibition, % at 12.5 µM; Q61009;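 active = mean replicate inhibition of at least 70% and a set share of replicates each scoring 70 or more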;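 also: 0% = median of neutral control wells and 100% = median of positive control wells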
PKA-R2B act: activates the human PKA-R2B holoenzyme complex; P22694+P31323; PKA-R2B holoenzyme dissociation, Cy5-IP20 fluorescence polarization; R2B truncated from residue 108, S112A mutant; 0% DMSO only, 100% 113 µM cGMP; activation, % at 11.4 µM; 340,000 tested, 0.079% active;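 active = activation above a cutoff set at the mean over all compounds plus 3 SD, cut at about 18% in these data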;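 also: higher means more holoenzyme dissociation and a rise in polarization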
* marks the source's active call; other numbers are inactive results; ? = inconclusive; / = no result given.

SMILES | CDK5 p35 inh | PKA-R1A act | SR-BI DiI-HDL act | dFosB activator | SR-BI HDL uptake | PKA-R2B act
COc1cc(Cl)c(C)cc1NC(=O)CSc1cc(Cl)ccc1Cl | -0.5 | -7.5 | -82.4 | -6.4 | 82.4* | -1.9
O=C(Nc1cccc(S(=O)(=O)NC2=NCCC2)c1)c1ccc(C(F)(F)F)cc1 | -1.2 | -3.8 | / | -4.8 | / | 0.7
Cc1ccc(-c2nnn3c2nc(NCCc2ccc(S(N)(=O)=O)cc2)c2ccccc23)cc1 | 0.9 | -1.5 | 87.6* | 2.6 | -87.6 | -0.2
Cc1ccnc(Nc2nc(-c3ccc(O)cc3)cs2)c1 | 0.2 | 6.0 | -25.2 | -1.8 | 25.2 | -2.3
O=c1cc2oc3cc(O)c(O)cc3c(-c3ccccc3[N+](=O)[O-])c-2cc1O | 1.8 | 0.4 | -89.6 | -2.0 | 89.6* | -1.9
Oc1c(N=Nc2ccccn2)ccc2ccccc12 | -0.3 | 1.8 | -134.4 | -14.6 | 134.4* | -1.1
CC(C)n1cc(CN2CCC(Oc3ccc(C(=O)N4CCCC4)cc3)CC2)cn1 | -1.1 | -9.1 | -0.3 | -2.4 | 0.3 | -10.6
Cc1cc(F)ccc1NC(=O)CCc1c(C)nn(-c2ccc(N3CCCCC3)nn2)c1C | -0.4 | -1.5 | -82.4 | -6.2 | 82.4* | 3.3
Cc1cc(C)n2nc(C(=O)OCC(=O)N(C)CC(=O)Nc3ccccc3Cl)nc2n1 | 2.0 | -2.5 | 34.8 | -3.9 | -34.8 | -5.2
CN(C)c1ccc(N=Nc2nc3ccccc3n2C)cc1 | 10.1 | -6.5 | / | 20.6* | / | 7.7
O=C(N/N=C/c1cccc([N+](=O)[O-])c1O)c1cccs1 | 2.9 | 6.0 | -98.4 | -2.6 | 98.4* | -0.1
Cc1cc(C)cc(NC(=O)C2C3C=CC4(O3)C2C(=O)N(CCCN(C)C)C4C(=O)NC2CCCC(C)C2C)c1 (stereo not drawn) | 4.3 | 4.1 | 3.7 | -7.0 | -3.7 | 2.4
CC(C)(C)SCCNC(=O)c1ccc(Cl)c([N+](=O)[O-])c1 | -6.3 | -7.9 | 79.1* | -5.2 | -79.1 | -11.5
COc1ccc(Cl)cc1S(=O)(=O)Nc1ccc2c(c1)n(C)c(=O)n2C | -0.5 | 0.6 | 10.2 | -1.4 | -10.2 | -5.3
COc1cccc(NC(=O)C(=O)c2cn(CC(=O)N3CCCC3)c3ccccc23)c1 | -1.3 | 6.2 | -75.0 | -9.4 | 75.0* | -5.1
COc1cccc(CNS(=O)(=O)c2ccc3c(c2)oc(=O)n3C)c1 | -0.7 | 4.4 | -4.2 | -9.2 | 4.2 | 0.6
COc1ccc2nc(NC(=O)c3cc(C)oc3C)sc2c1 | -1.7 | 2.5 | -83.0 | 3.8 | 83.0* | -4.3
O=C(c1ccc(Cl)cc1)N1CCC(C(=O)N2CCCc3ccccc32)CC1 | 0.3 | -10.7 | -45.6 | -0.2 | 45.6 | -0.2
COc1ccc(C(=O)Nc2nc(-c3ccc([N+](=O)[O-])cc3)c(-c3ccccc3)s2)cc1 | -1.8 | -8.3 | -13.6 | 3.2 | 13.6 | -3.4
Cc1cnc(NC(=O)Cc2ccccc2Cl)s1 | 1.5 | -0.2 | / | -7.6 | / | 9.3
CC1(C)c2[nH]c3ccccc3c2C[C@@H]2C(=O)N(c3cc(F)ccc3F)C(=O)N21 | 0.1 | 0.1 | -77.2 | -0.5 | 77.2* | 6.8
CCOCc1c(C(=O)OCC(=O)Nc2ccc(C)c(S(=O)(=O)N(C)C)c2)oc2ccccc12 | -0.4 | -3.4 | -8.2 | -10.6 | 8.2 | -7.8
Cc1ccc(S(=O)(=O)N2CCN(C(=O)COC(=O)c3ccc(Cl)nc3)CC2)c(C)c1 | -1.8 | -0.6 | 3.0 | 31.5* | -3.0 | -3.1
CC(=O)c1c(C)[nH]c(C(=O)Nc2ccc(C)c(C)c2)c1C | -0.2 | -0.3 | -39.8 | -13.6 | 39.8 | 1.5
COc1ccc([N+](=O)[O-])cc1NC(=O)C(C)N1CCN(C(=O)c2ccco2)CC1 (stereo not drawn) | -1.5 | 5.3 | -71.9 | -8.2 | 71.9* | 0.6
SMILES | CDK5 p35 inh | PKA-R1A act | SR-BI DiI-HDL act | dFosB activator | SR-BI HDL uptake | PKA-R2B act
C/C(=N\Nc1cc(C)nc(-c2ccccc2)n1)c1cccc([N+](=O)[O-])c1 | 0.7 | -6.3 | -76.9 | -6.0 | 76.9* | -10.9
C/C(=N\NC(=O)c1ccc(CN2CCOCC2)cc1)c1ccc([N+](=O)[O-])cc1 | 0.0 | -2.1 | -71.0 | -1.2 | 71.0* | -8.7
Cc1nc(SCC(=O)Nc2nnc(C(C)C)s2)n[nH]1 | -0.8 | -5.1 | 4.2 | -3.8 | -4.2 | -5.4
O=C(Nc1ccc(N2CCCC2)cc1)c1cccc(Cl)c1 | -0.8 | 9.8 | -86.1 | -10.6 | 86.1* | 4.0
Cc1ccc(-c2[nH]nc(N)c2N=Nc2cccc(Cl)c2C)cc1 | 2.1 | 3.1 | -83.6 | -0.9 | 83.6* | -11.2
CCN1CCN(Cc2ccc(NC(=O)c3cc(NC(=O)C4=NN(c5ccccc5)C(=O)C4)cc(OC)c3)cc2C(F)(F)F)CC1 | 1.2 | -13.1 | -30.3 | 60.2* | 30.3 | -2.6
COc1ccc(NC(=O)c2ccc3c(=O)n(-c4ccc(OC)cc4OC)c(=S)[nH]c3c2)c(OC)c1 | -0.9 | -2.4 | -62.6 | 1.2 | 62.6 | -2.4
CC1=C(C)/C(=N\OS(=O)(=O)c2ccc(C)cc2)C=CC1=O | 0.9 | -3.5 | -91.2 | -4.2 | 91.2* | 9.2
O=C(N/N=C/c1ccc2c(c1)OCO2)c1ccc(COc2cccc3cccnc23)cc1 | -4.1 | 4.4 | -75.7 | ? | 75.7* | -5.4
CCCCc1cc(=O)oc2c(C)c(OCC(=O)N3CCCC3)ccc12 | 0.7 | -9.3 | -75.8 | -17.0 | 75.8* | -4.2
O=C(N/N=C1/SCC(=O)N1Cc1ccco1)c1ccccc1F | 3.6 | 5.0 | 4.7 | -1.9 | -4.7 | 3.4
COc1ccc2c(=O)c3c(=O)n(Cc4ccco4)c(-c4cc(OC)c(OC)c(OC)c4)nc3oc2c1 | 1.4 | -19.8 | -73.9 | -11.0 | 73.9* | -0.5
Cc1ccc(COn2c(-c3ccc(Cl)cc3)nc3ccc([N+](=O)[O-])cc32)cc1 | -0.3 | -10.5 | -17.6 | 1.4 | 17.6 | -17.8
CC(=O)NC(c1cccc([N+](=O)[O-])c1)c1ccc2cccnc2c1O (stereo not drawn) | -0.2 | -4.3 | 9.5 | -10.8 | -9.5 | 0.0
Cc1cc(=O)[nH]c2nnc(-c3ccc(Cl)cc3)n12 | -0.5 | -7.2 | 11.0 | -4.1 | -11.0 | -6.0
O=C(NN=Cc1ccc([N+](=O)[O-])cc1)c1ccncc1 | 0.3 | 4.8 | -6.2 | -11.2 | 6.2 | -7.1
O=S(=O)(Nc1ccc(-n2cnnn2)cc1)c1cccc(Cl)c1 | -3.4 | 0.5 | 4.8 | 0.3 | -4.8 | 6.5
COC(=O)c1ccc(C2c3[nH]c4ccccc4c3C[C@H]3C(=O)N(C4CC4)CC(=O)N23)cc1 (stereo partly drawn) | -0.5 | -2.1 | 1.3 | -9.8 | -1.3 | 0.7
